Data: ChEMBL document CHEMBL4400530, “Synthesis and structure-activity relationship studies of water-soluble β-cyclodextrin-glycyrrhetinic acid conjugates as potential anti-influenza virus agents” (Eur J Med Chem, 2019)

Test system: MDCK
Test: Cytotoxicity against MDCK cells assessed as effect on cell viability at 50 uM measured after 36 hrs by CellTiter-Glo assay
Type: cell-based, Canis lupus familiaris
Conditions: dog
In short: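 MDCK cells (1 × 10⁴ per well) left to adhere 24 h at 37 °C, 5% CO₂. Medium then replaced with fresh medium containing compound at 50 μM, in triplicate. Controls received medium with 1% DMSO. Plates incubated 36 h at 37 °C, 5% CO₂, then viability read by CellTiter-Glo luminescence.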

| SMILES | Activity |
| --- | --- |
| CC(=O)OC[C@H]1O[C@@H]2O[C@H]3[C@H](OC(C)=O)[C@@H](OC(C)=O)[C@@H](O[C@H]4[C@H](OC(C)=O)[C@@H](OC(C)=O)[C@@H](O[C@H]5[C@H](OC(C)=O)[C@@H](OC(C)=O)[C@@H](O[C@H]6[C@H](OC(C)=O)[C@@H](OC(C)=O)[C@@H](O[C@H]7[C@H](OC(C)=O)[C@@H](OC(C)=O)[C@@H](O[C@H]8[C@H](OC(C)=O)[C@@H](OC(C)=O)[C@@H](O[C@H]1[C@H](OC(C)=O)[C@H]2OC(C)=O)O[C@@H]8COC(C)=O)O[C@@H]7COC(C)=O)O[C@@H]6COC(C)=O)O[C@@H]5Cn1cc(CO[C@H]2CC[C@]5(C)[C@H]6C(=O)C=C7[C@@H]8C[C@@](C)(C(=O)OCc9ccccc9)CC[C@]8(C)CC[C@@]7(C)[C@]6(C)CC[C@H]5C2(C)C)nn1)O[C@@H]4COC(C)=O)O[C@@H]3COC(C)=O | Non-Toxic |
| CC1(C)[C@@H](O)CC[C@]2(C)[C@H]3C(=O)C=C4[C@@H]5C[C@@](C)(C(=O)Nc6ccc(-c7cn(C[C@H]8O[C@@H]9O[C@H]%10[C@H](O)[C@@H](O)[C@@H](O[C@H]%11[C@H](O)[C@@H](O)[C@@H](O[C@H]%12[C@H](O)[C@@H](O)[C@@H](O[C@H]%13[C@H](O)[C@@H](O)[C@@H](O[C@H]%14[C@H](O)[C@@H](O)[C@@H](O[C@H]%15[C@H](O)[C@@H](O)[C@@H](O[C@H]8[C@H](O)[C@H]9O)O[C@@H]%15CO)O[C@@H]%14CO)O[C@@H]%13CO)O[C@@H]%12CO)O[C@@H]%11CO)O[C@@H]%10CO)nn7)cc6)CC[C@]5(C)CC[C@@]4(C)[C@]3(C)CC[C@@H]12 | Non-Toxic |
| COC[C@H]1O[C@@H]2O[C@H]3[C@H](OC)[C@@H](OC)[C@@H](O[C@H]4[C@H](OC)[C@@H](OC)[C@@H](O[C@H]5[C@H](OC)[C@@H](OC)[C@@H](O[C@H]6[C@H](OC)[C@@H](OC)[C@@H](O[C@H]7[C@H](OC)[C@@H](OC)[C@@H](O[C@H]8[C@H](OC)[C@@H](OC)[C@@H](O[C@H]1[C@H](OC)[C@H]2OC)O[C@@H]8COC)O[C@@H]7COC)O[C@@H]6COC)O[C@@H]5Cn1cc(CNC(=O)[C@@]2(C)CC[C@]5(C)CC[C@]6(C)C(=CC(=O)[C@@H]7[C@@]8(C)CC[C@H](O)C(C)(C)[C@@H]8CC[C@]76C)[C@@H]5C2)nn1)O[C@@H]4COC)O[C@@H]3COC | Toxic |
| CC(=O)OC[C@H]1O[C@@H]2O[C@H]3[C@H](OC(C)=O)[C@@H](OC(C)=O)[C@@H](O[C@H]4[C@H](OC(C)=O)[C@@H](OC(C)=O)[C@@H](O[C@H]5[C@H](OC(C)=O)[C@@H](OC(C)=O)[C@@H](O[C@H]6[C@H](OC(C)=O)[C@@H](OC(C)=O)[C@@H](O[C@H]7[C@H](OC(C)=O)[C@@H](OC(C)=O)[C@@H](O[C@H]8[C@H](OC(C)=O)[C@@H](OC(C)=O)[C@@H](O[C@H]1[C@H](OC(C)=O)[C@H]2OC(C)=O)O[C@@H]8COC(C)=O)O[C@@H]7COC(C)=O)O[C@@H]6COC(C)=O)O[C@@H]5Cn1cc(CO[C@H]2CC[C@]5(C)[C@H]6C(=O)C=C7[C@@H]8C[C@@](C)(C(=O)O)CC[C@]8(C)CC[C@@]7(C)[C@]6(C)CC[C@H]5C2(C)C)nn1)O[C@@H]4COC(C)=O)O[C@@H]3COC(C)=O | Non-Toxic |
| CC(=O)OC[C@H]1O[C@@H]2O[C@H]3[C@H](OC(C)=O)[C@@H](OC(C)=O)[C@@H](O[C@H]4[C@H](OC(C)=O)[C@@H](OC(C)=O)[C@@H](O[C@H]5[C@H](OC(C)=O)[C@@H](OC(C)=O)[C@@H](O[C@H]6[C@H](OC(C)=O)[C@@H](OC(C)=O)[C@@H](O[C@H]7[C@H](OC(C)=O)[C@@H](OC(C)=O)[C@@H](O[C@H]8[C@H](OC(C)=O)[C@@H](OC(C)=O)[C@@H](O[C@H]1[C@H](OC(C)=O)[C@H]2OC(C)=O)O[C@@H]8COC(C)=O)O[C@@H]7COC(C)=O)O[C@@H]6COC(C)=O)O[C@@H]5Cn1cc(-c2ccc(NC(=O)[C@@]5(C)CC[C@]6(C)CC[C@]7(C)C(=CC(=O)[C@@H]8[C@@]9(C)CC[C@H](O)C(C)(C)[C@@H]9CC[C@]87C)[C@@H]6C5)cc2)nn1)O[C@@H]4COC(C)=O)O[C@@H]3COC(C)=O | Non-Toxic |
